# Tests used:
# [1] = system: Hepatitis B virus; test: Antiviral activity against HBV infected in human HepG2(2.2.15) cells assessed as decrease in HBV genome replication after 5 days by qPCR method; assay type: functional, cell-based; conditions: HepG2 2.2.15, 120 h
# Outline: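 HepG2.2.15 cells (stable HBV genome, Hep G2-derived; DMEM-F12, 10% FBS, penicillin/streptomycin, 0.5 mg/mL G418) seeded 3 × 10^4/well, incubated overnight at 37 °C. Compounds serially half-log diluted in DMSO, then in medium; final DMSO 0.5%. HBV DNA extracted and quantified by qPCR.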
# [2] = Cytotoxicity against HBV infected human HepDE19 cells assessed as decrease in cell viability after 5 days by CCK8 assay; assay type: cell-based
# Outline: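 Tetracycline-inducible HBV HepDE19 cells seeded 5 × 10^3/well and treated with compounds. After 5 days, viability read by CCK-8 (2 h, 37 °C; absorbance 450 and 630 nm).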
# [3] = Selectivity index, ratio of CC50 for HBV infected human HepDE19 cells to EC50 for HBV infected in human HepG2(2.2.15) cells
# Outline: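 Selectivity index calculated as CC50 (HepDE19, CCK-8 viability after 5 days) divided by EC50 (HBV DNA reduction in HepG2.2.15 cells, qPCR).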
# [4] = Solubility of compound in phosphate buffer at pH 6.5 after one night incubation by HPLC-UV method; assay type: physicochemical
EC50 [1] [nM],solubility [4] [µg/mL],Compound,CC50 at 120 h [2] [nM],Ratio CC50/EC50 [3]
> 100,,CCOC(=O)C1=C(CN2CCOC[C@H]2C(=O)O)NC(c2nccs2)=N[C@H]1c1cccc(C#N)c1Cl,,
,,CCOC(=O)C1=C(CN2CCOC[C@H]2C(=O)O)NC(c2nccs2)=N[C@H]1c1ccc(F)cc1Br,72000,
> 1000,,COC(=O)C1=C(CN2CCNC[C@H]2C(=O)O)NC(c2nccs2)=N[C@H]1c1ccc(F)cc1Cl,,
> 1000,,COC(=O)C1=C(CN2CCOC[C@H]2C(=O)O)NC(c2ncco2)=N[C@H]1c1ccc(F)cc1Cl,> 100000,
> 1000,,COC(=O)C1=C(CN2CCOC[C@H]2C(=O)O)NC(c2ncccn2)=N[C@H]1c1ccc(F)cc1Cl,> 100000,
> 100,,CC(C)(C)OC(=O)C1=C(CN2CCOC[C@H]2C(=O)O)NC(c2nccs2)=N[C@H]1c1ccc(F)cc1Cl,41000,
42,,COC(=O)C1=C(CN2CCOC[C@H]2C(=O)O)NC(c2nccn2C)=N[C@H]1c1ccc(F)cc1Cl,82000,1952
> 100,,COC(=O)C1=C(CN2CCOC[C@H]2C(=O)O)NC(c2nccs2)=N[C@H]1c1ccc(F)cc1C(F)(F)F,> 100000,
> 100,,COC(=O)C1=C(CN2CCOC[C@H]2C(=O)O)NC(c2nccs2)=N[C@H]1c1ccc(F)cc1C1CC1,> 100000,
4,48,COC(=O)C1=C(CN2CCOC[C@H]2CNS(C)(=O)=O)NC(c2nccs2)=N[C@H]1c1ccc(F)cc1Cl,88000,22000
190,,COCCOC(=O)C1=C(CN2CCOC[C@H]2C(=O)O)NC(c2nccs2)=N[C@H]1c1ccc(F)cc1Cl,> 100000,>526
> 100,,CCOC(=O)C1=C(CN2CCOC[C@H]2C(=O)O)NC(c2nccs2)=N[C@H]1c1ccc(C#N)cc1,,
> 100,,COC(=O)C1=C(CN2CCOC[C@H]2C(=O)O)NC(c2nccs2)=N[C@H]1c1ccc(C(F)(F)F)cc1Cl,50000,431
11,,COC(=O)C1=C(CN2CCOC[C@H]2C(=O)O)NC(c2nccs2)=N[C@H]1c1ccc(C)cc1Cl,> 100000,>9091
50 to 80,,COC(=O)C1=C(C)NC(c2ncc(F)cc2F)=N[C@H]1c1ccc(F)cc1Cl,,
333,> 592,COC(=O)C1=C(CN2CCOC(C(=O)O)C2)NC(c2nccs2)=N[C@H]1c1ccc(F)cc1Cl (some centres undefined),> 100000,>300
12,,CCCOC(=O)C1=C(CN2CCOC[C@H]2C(=O)O)NC(c2nccs2)=N[C@H]1c1ccc(F)cc1Cl,> 100000,>8333
150,> 697,COC(=O)C1=C(CN2CCOC[C@H]2CCC(=O)O)NC(c2nccs2)=N[C@H]1c1ccc(F)cc1Cl,> 100000,>667
> 1000,,N#CC1=C(CN2CCOC[C@H]2C(=O)O)NC(c2nccs2)=N[C@H]1c1ccc(F)cc1Cl,,
600,> 638,COC(=O)C1=C(CN2CCOC[C@H]2CC(=O)O)NC(c2nccs2)=N[C@H]1c1ccc(F)cc1Cl,> 100000,>167

EC50 [1] [nM],solubility [4] [µg/mL],Compound,CC50 at 120 h [2] [nM],Ratio CC50/EC50 [3]
22,,COC(=O)C1=C(CN2CCOC[C@H]2C(=O)O)NC(c2nc(C3CC3)cs2)=N[C@H]1c1ccc(F)cc1Cl,,
> 1000,,COC(=O)C1=C(C)NC(c2nccs2)=NC1c1cccc(C(=O)O)c1 (centres undefined),,
1,,COC(=O)C1=C(CN2CCOC[C@H]2C(=O)O)NC(c2nccs2)=N[C@H]1c1ccc(F)c(F)c1Br,80000,80000
> 1000,,CC1=C(C(=O)O)C(c2ccc(F)cc2Cl)N=C(c2nccs2)N1 (centres undefined),,
8,,COC(=O)C1=C(CN2CCOC[C@H]2C(=O)O)NC(c2nccs2)=N[C@H]1c1ccc(F)cc1C,> 100000,12500
> 1000,,COC(=O)C1=C(C)NC(c2nc(C(=O)O)cs2)=NC1c1ccc(F)cc1Cl (centres undefined),,
3,,CCOC(=O)C1=C(CN2CCOC[C@H]2C(=O)O)NC(c2nccs2)=N[C@H]1c1ccc(Br)cc1Cl,31000,
3,205,COC(=O)C1=C(CN2CCOC[C@H]2C(N)=O)NC(c2nccs2)=N[C@H]1c1ccc(F)cc1Cl,> 100000,>33333
> 1000,,COC(=O)C1=C(CN2CCN(C(C)=O)C[C@H]2C(=O)O)NC(c2nccs2)=N[C@H]1c1ccc(F)cc1Cl,,
3,,CCOC(=O)C1=C(CN2CCOC[C@H]2C(=O)O)NC(c2nccs2)=N[C@H]1c1ccc(F)cc1C,> 100000,>33333
> 100,,CCOC(=O)C1=C(CN2CCOC[C@H]2C(=O)O)NC(c2nccs2)=N[C@H]1c1cccc(Cl)c1Cl,,
> 100,,CCOC(=O)C1=C(CN2CCOC[C@H]2C(=O)O)NC(c2nccs2)=N[C@H]1c1ccc(OC)cc1,,
5,475,COC(=O)C1=C(CN2CCOCC2CO)NC(c2nccs2)=N[C@H]1c1ccc(F)cc1Cl (some centres undefined),74000,14800
> 1000,,COC(=O)C1=C(CN2CCCC[C@H]2C(=O)O)NC(c2nccs2)=N[C@H]1c1ccc(F)cc1Cl,,
> 1000,,CCNC(=O)C1=C(CN2CCOC[C@H]2C(=O)O)NC(c2nccs2)=N[C@H]1c1ccc(F)cc1Cl,,
3,,CCOC(=O)C1=C(CN2CCOC[C@H]2C(=O)O)NC(c2nccs2)=N[C@H]1c1ccc(C)cc1Cl,> 100000,>33333
4,< 1,COC(=O)C1=C(CN2CCOC[C@H]2C(=O)OC)NC(c2nccs2)=N[C@H]1c1ccc(F)cc1Cl,,
38,584,"COC(=O)C1=C(CN2CCSCC2C(=O)O)NC(c2nccs2)=N[C@H]1c1ccc(F)cc1Cl (single isomer, unassigned)",60000,1579
80,16,COC(=O)C1=C(C)NC(c2nccs2)=N[C@H]1c1ccc(F)cc1Cl,83000,1038
8,,COC(=O)C1=C(CN2CCOC[C@H]2C(=O)O)NC(c2ncc(F)cc2F)=N[C@H]1c1ccc(F)cc1Cl,23000,2875

Compound,EC50 [1] [nM],solubility [4] [µg/mL],CC50 at 120 h [2] [nM],Ratio CC50/EC50 [3]
CCOC(=O)C1=C(CN2CCOC[C@H]2C(=O)O)NC(c2nccs2)=N[C@H]1c1ccccc1Cl,14,,> 100000,>7143
CCOC(=O)C1=C(CN2CCOC[C@H]2C(=O)O)NC(c2nccs2)=N[C@H]1c1ccc(F)cc1F,14,,> 100000,>7143
O=C(OCC(F)(F)F)C1=C(CN2CCOC[C@H]2C(=O)O)NC(c2nccs2)=N[C@H]1c1ccc(F)cc1Cl,13,,27000,2077
CCOC(=O)C1=C(CN2CCOC[C@H]2C(=O)O)NC(c2nccs2)=N[C@H]1c1cccc(F)c1Br,0.7,,95000,
CCOC(=O)C1=C(CN2CCOC[C@H]2C(=O)O)NC(c2nccs2)=N[C@H]1c1ccc(F)c(F)c1C,0.6,,97000,
CCOC(=O)C1=C(CN2CCOC[C@H]2C(=O)O)NC(c2nccs2)=N[C@H]1c1ccc(F)cc1,15,,62000,4133
COC(=O)C1=C(CN2CCOC[C@H]2C(=O)O)NC(c2nc(C)cs2)=N[C@H]1c1ccc(F)cc1Cl,7,,> 100000,>14826
COC(=O)C1=C(CN2CCOC[C@H]2C(=O)O)NC(c2nccs2)=N[C@H]1c1ccc(F)cc1Br,6,,> 100000,
COC(=O)C1=C(CN2CCO[C@H](C(C)C)[C@H]2C(=O)O)NC(c2nccs2)=N[C@H]1c1ccc(F)cc1Cl,5,,81000,16200
CCOC(=O)C1=C(CN2CCOC[C@H]2C(=O)O)NC(c2nccs2)=N[C@H]1c1ccc(F)c(F)c1Cl,0.6,,29000,48333
COC(=O)C1=C(CN2CCOC[C@@H]2C(=O)O)NC(c2nccs2)=N[C@H]1c1ccc(F)cc1Cl,79,,> 100000,>1266
COC(=O)C1=C(CN2CCOC[C@H]2C(=O)O)NC(c2nccs2)=N[C@H]1c1cccc(F)c1Cl,4,,> 100000,>25000
COC(=O)C1=C(CN2CCOC[C@@]2(C)C(=O)O)NC(c2nccs2)=N[C@H]1c1ccc(F)cc1Cl,20,600,> 100000,
CCOC(=O)C1=C(CN2CCOC[C@H]2C(=O)O)NC(c2nccs2)=N[C@H]1c1ccc(F)c(F)c1Br,0.7,,51000,72857
COC(=O)C1=C(CN2CCOC[C@H]2C(=O)O)NC(c2nccs2)=N[C@H]1c1ccc(F)c(F)c1Cl,1,,> 100000,>100000
COC(=O)C1=C(CN2CCOC[C@H]2C(=O)O)NC(c2ncoc2C)=N[C@H]1c1ccc(F)cc1Cl,14,,> 100000,>7143
CC(C)OC(=O)C1=C(CN2CCOC[C@H]2C(=O)O)NC(c2nccs2)=N[C@H]1c1ccc(F)cc1Cl,17,,72000,4235
